For orientation: IC50 means the concentration that inhibits the measured activity by half. What is called Cmax is the peak of the concentration-time curve. As a reminder, the AUC is the area under the concentration-time curve, a measure of exposure. Lower therefore signals low exposure.

From ChEMBL document CHEMBL1681707, “Thienopyrrole acetic acids as antagonists of the CRTH2 receptor” (Bioorg Med Chem Lett, 2011) come the findings set out here.

Data set [1] deals with T1, Prostaglandin D2 receptor 2 (Homo sapiens, UniProt Q9Y5Y4).
T1 sequence (Q9Y5Y4 whole entry): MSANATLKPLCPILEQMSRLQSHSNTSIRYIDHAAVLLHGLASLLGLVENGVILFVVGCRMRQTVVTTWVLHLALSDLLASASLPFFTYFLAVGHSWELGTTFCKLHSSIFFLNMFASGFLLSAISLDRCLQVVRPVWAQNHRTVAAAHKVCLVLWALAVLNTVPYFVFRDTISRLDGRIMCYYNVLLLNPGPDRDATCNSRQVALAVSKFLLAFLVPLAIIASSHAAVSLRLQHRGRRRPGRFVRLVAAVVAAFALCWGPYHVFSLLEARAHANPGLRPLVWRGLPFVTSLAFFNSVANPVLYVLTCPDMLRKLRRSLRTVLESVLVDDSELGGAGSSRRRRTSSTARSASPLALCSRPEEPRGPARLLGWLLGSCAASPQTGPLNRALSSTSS
Nature of the data set: Displacement of [3H]PGD2 from human CRTH2 receptor expressed in HEK293 cell membranes. The method in brief:
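Radioligand binding on membranes from HEK293.F cells transiently transfected with human CRTH2 cDNA. Test compounds dissolved in DMSO, run at 1% (v/v) final DMSO. PGD2 used at 1 μM final concentration. Values are means of n = 2-4 experiments.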
A general note: Loss of bound radioactivity is the signal in a displacement assay; it reports binding, not function.

Data set [2] is described as follows: Metabolic stability in human liver microsomes assessed as compound remaining after 30 mins. Format: ADME, Microsome. The following applies: read-out: Stability. Put shortly:
(§1)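 Incubation with rat or human liver microsomes for 30 min. Percent of parent remaining at 30 min reported.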

For data set [3], the target named is T2, Prostaglandin D2 receptor (Homo sapiens, UniProt Q13258).
T2 sequence (Q13258 whole entry): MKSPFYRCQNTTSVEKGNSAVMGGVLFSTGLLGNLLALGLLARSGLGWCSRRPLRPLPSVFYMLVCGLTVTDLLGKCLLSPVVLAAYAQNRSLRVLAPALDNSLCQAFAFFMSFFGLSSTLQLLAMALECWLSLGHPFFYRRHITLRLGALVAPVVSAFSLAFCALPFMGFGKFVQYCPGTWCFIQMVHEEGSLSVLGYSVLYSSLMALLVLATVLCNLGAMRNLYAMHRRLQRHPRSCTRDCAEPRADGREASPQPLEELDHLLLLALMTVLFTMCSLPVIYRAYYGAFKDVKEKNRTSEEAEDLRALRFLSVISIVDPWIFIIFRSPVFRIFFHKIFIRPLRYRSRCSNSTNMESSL
The experiment in a line: Displacement of [3H]PGD2 from human DP1 receptor expressed in HEK293 cell membranes. Put shortly: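 Radioligand binding on membranes from HEK293 cells expressing human DP-1. Test compounds dissolved in DMSO, run at 1% (v/v) final DMSO. PGD2 used at 1 μM final concentration.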

Data set [4] can be described thus: Metabolic stability in rat liver microsomes assessed as compound remaining after 30 mins. The following applies: read-out: Stability. Format: ADME, Microsome. Put shortly: as §1
Background: Liver microsomes are vesicles of endoplasmic reticulum, rich in cytochrome P450 enzymes.

The target of data set [5] is Voltage-gated inwardly rectifying potassium channel KCNH2 (Homo sapiens, UniProt Q12809). The experiment in a line: Displacement of [3H]Dofetilide from human hERG potassium channel expressed in HEK293 cell membranes.
Voltage-gated inwardly rectifying potassium channel KCNH2, sequence (Q12809 whole entry): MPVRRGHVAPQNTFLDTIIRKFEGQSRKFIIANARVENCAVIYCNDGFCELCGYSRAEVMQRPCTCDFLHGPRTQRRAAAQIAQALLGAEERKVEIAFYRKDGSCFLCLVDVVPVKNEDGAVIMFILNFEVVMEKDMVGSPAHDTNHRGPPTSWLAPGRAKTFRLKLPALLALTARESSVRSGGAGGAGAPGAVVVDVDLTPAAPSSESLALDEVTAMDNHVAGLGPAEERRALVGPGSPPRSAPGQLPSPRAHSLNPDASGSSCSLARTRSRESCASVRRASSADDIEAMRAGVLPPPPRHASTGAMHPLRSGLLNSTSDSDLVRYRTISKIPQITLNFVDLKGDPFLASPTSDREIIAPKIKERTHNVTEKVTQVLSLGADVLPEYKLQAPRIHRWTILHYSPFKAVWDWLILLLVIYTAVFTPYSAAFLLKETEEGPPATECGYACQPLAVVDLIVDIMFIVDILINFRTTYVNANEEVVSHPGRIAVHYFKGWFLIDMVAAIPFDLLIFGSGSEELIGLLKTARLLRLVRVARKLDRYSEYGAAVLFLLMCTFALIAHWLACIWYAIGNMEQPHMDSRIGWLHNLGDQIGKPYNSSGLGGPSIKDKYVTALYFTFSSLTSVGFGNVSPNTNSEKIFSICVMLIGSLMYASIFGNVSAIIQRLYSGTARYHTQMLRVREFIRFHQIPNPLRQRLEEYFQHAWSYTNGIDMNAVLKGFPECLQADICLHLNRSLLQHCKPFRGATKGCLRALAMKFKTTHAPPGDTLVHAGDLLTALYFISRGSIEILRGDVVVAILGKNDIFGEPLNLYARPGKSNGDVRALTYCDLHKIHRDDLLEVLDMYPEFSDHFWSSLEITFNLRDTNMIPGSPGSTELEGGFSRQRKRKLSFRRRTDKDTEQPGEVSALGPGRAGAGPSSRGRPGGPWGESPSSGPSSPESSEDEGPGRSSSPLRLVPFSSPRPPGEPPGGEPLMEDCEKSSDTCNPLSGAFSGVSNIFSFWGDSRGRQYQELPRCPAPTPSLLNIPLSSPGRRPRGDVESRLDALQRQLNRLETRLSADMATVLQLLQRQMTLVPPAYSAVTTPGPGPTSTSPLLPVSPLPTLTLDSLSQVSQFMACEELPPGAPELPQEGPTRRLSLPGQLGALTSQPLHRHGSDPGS
Data set [6] can be described thus: Cmax in BALB/c mouse at 30 mg/kg, po administered through 0.2 % Tween 80/0.5 % HPMC formulation. In kind it is ADME, organism-based. On the set-up: dose 30 mg/kg, route oral. Particulars: in vivo. The method in brief:
(§2)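 Oral dosing at 30 mpk in female BALB/c mice, given as a solution in 0.2% Tween 80/0.5% HPMC, as an early bioavailability assessment.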

Data set [7] can be described thus: AUC in BALB/c mouse at 30 mg/kg, po administered through 0.2 % Tween 80/0.5 % HPMC formulation. Format: ADME, organism-based. Also on record: dose 30 mg/kg, route oral. The following applies: plasma. Put shortly:
as §2

For data set [8], the target named is T1, Prostaglandin D2 receptor 2. The experiment in a line: Antagonist activity at human CRTH2 receptor expressed in CHO/Ga16 cells co-expressing Galpha16 protein assessed as calcium flux by FLIPR assay. In kind it is functional, cell-based. The method in brief: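 CHO cells co-expressing Gα16 and stably transfected with human CRTH2; antagonism read as calcium flux; IC50 determined.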
(Calcium flux is commonly read through the fluorescence of an indicator in the cells.)

Molecules are shown by their SMILES.

On to `Cc1cc2c(CC(=O)O)c(C)n(Cc3ccc(S(C)(=O)=O)cc3Cl)c2s1`, for which the IC50 in data set [1] is 0.33 µM.

Molecule `Cc1c(CC(=O)O)c2ccsc2n1S(=O)(=O)c1ccc(F)cc1` gave an IC50 in data set [1] of 1.63 µM.

`Cc1c(CC(=O)O)c2ccsc2n1Cc1ccc(S(=O)(=O)N(C)C2CCCCC2)cc1`: the figures for the remaining at 0.5 h in data set [2] and in data set [4] were 62% and 57%, respectively. The results for the IC50 in data set [3], in data set [1] and in data set [5] were over 50 µM, 0.02 µM and 31 µM, respectively.

`Cc1c(CC(=O)O)c2ccsc2n1S(=O)(=O)c1ccc(C(F)(F)F)cc1` showed an IC50 in data set [1] of 1.13 µM.

Turning to `Cc1cc2c(CC(=O)O)c(C)n(Cc3ccc(S(C)(=O)=O)cc3)c2s1`, in data set [1], the IC50 is 1.8 µM.

Turning to `Cc1c(CC(=O)O)c2ccsc2n1S(=O)(=O)c1ccc(S(C)(=O)=O)cc1`, the remaining at 0.5 h in data set [2] and in data set [4] was 100% in each case. Also, the IC50 was over 50 µM in data set [3], 0.09 µM in data set [1] and over 100 µM in data set [5]. The molecule also registered a Cmax in data set [6] of 7800 ng/mL. This molecule also came in with an AUC in data set [7] of 16400 ng·h/mL.

In the case of `CS(=O)(=O)c1ccc(S(=O)(=O)n2cc(CC(=O)O)c3sccc32)cc1`, the IC50 in data set [1] turned out to be 5 µM.

Turning to `Cc1c(CC(=O)O)c2ccsc2n1Cc1ccc(S(=O)(=O)N(C)C)cc1`, the IC50 in data set [1] was 0.19 µM.

For `Cc1c(CC(=O)O)c2ccsc2n1Cc1ccc(S(C)(=O)=O)cc1Cl`, the results for the remaining at 0.5 h in data set [2] and in data set [4] were 97% and 99%, respectively. Besides, the IC50 in data set [3] is over 50 µM; in data set [1], 0.01 µM; in data set [5], 45 µM.

As to `Cc1c(CC(=O)O)c2ccsc2n1S(=O)(=O)c1ccc(S(=O)(=O)N2CCCC2)cc1`, the IC50 in data set [1] amounted to 0.39 µM.

On to `Cc1c(CC(=O)O)c2ccsc2n1S(=O)(=O)c1ccc(C#N)cc1`, for which the IC50 in data set [1] was 3 µM.

On to `Cc1csc2c1c(CC(=O)O)c(C)n2S(=O)(=O)c1ccc(S(C)(=O)=O)cc1`, for which, in data set [1], the IC50 was 1.3 µM.

Regarding `Cc1csc2c1c(CC(=O)O)c(C)n2Cc1ccc(S(C)(=O)=O)cc1`, the IC50 in data set [1] came out at 1.5 µM.

On to `Cc1c(CC(=O)O)c2ccsc2n1S(=O)(=O)c1ccccc1`, for which the IC50 in data set [1] was 2.75 µM.

`Cc1c(CC(=O)O)c2ccsc2n1Cc1ccc(S(C)(=O)=O)cc1`: the IC50 was 0.13 µM in data set [8], over 50 µM in data set [3], 0.05 µM in data set [1] and 31 µM in data set [5]. Further, the remaining at 0.5 h in data set [2] was found to be 91%; in data set [4], 90%.

Take `Cc1c(CC(=O)O)c2ccsc2n1S(=O)(=O)c1ccc(S(=O)(=O)N2CCOCC2)cc1`: the IC50 in data set [1] came to 0.23 µM.

With `CS(=O)(=O)c1ccc(S(=O)(=O)n2cc(CC(=O)O)c3ccsc32)cc1`, the IC50 in data set [1] turned out to be 4 µM.

For the molecule `Cc1c(CC(=O)O)c2ccsc2n1Cc1ccc(S(=O)(=O)N2CCOCC2)cc1`, in data set [1], the IC50 is 0.07 µM.
